Assay results from ChEMBL document CHEMBL3124882, “Semi-synthesis of acylated triterpenes from olive-oil industry wastes for the development of anticancer and anti-HIV agents” (Eur J Med Chem, 2014).
Active and inactive are the calls of the source. No cut-off for these calls is given here.

What was measured:
[1] = tested on: B16-F10; experiment: Induction of apoptosis in mouse B16F10 cells assessed as late apoptotic cells at 2 X IC50 after 72 hrs by annexin V-FITC/propidium iodide staining-based FACS analysis (reference value: 9.8 +/- 2.2%); assay type: functional
[2] = tested on: B16-F10; experiment: Induction of apoptosis in mouse B16F10 cells assessed as necrotic cells at 2 X IC50 after 72 hrs by annexin V-FITC/propidium iodide staining-based FACS analysis (reference value: 4.0 +/- 0.6%); assay type: functional
[3] = tested on: B16-F10; experiment: Induction of apoptosis in mouse B16F10 cells assessed as late apoptotic cells at IC50 after 72 hrs by annexin V-FITC/propidium iodide staining-based FACS analysis (reference value: 9.8 +/- 2.2%); assay type: functional
[4] = tested on: B16-F10; experiment: Induction of apoptosis in mouse B16F10 cells assessed as early apoptotic cells at 2 X IC50 after 72 hrs by annexin V-FITC/propidium iodide staining-based FACS analysis (reference value: 3.9 +/- 0.4%); assay type: functional
[5] = tested on: B16-F10; experiment: Cytotoxicity against mouse B16F10 cells after 72 hrs by MTT assay; assay type: functional, cell-based; conditions: B16-F10, 72 h
Method in brief: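 B16F10 cells (DMEM, 2 mM glutamine, 10% heat-inactivated FCS, penicillin/streptomycin; subconfluent) seeded at 11·10^3 per well and exposed to 0–80 µg/mL for 72 h. Compounds were diluted from a 10 mg/mL stock in 50% DMSO/PBS. MTT 0.5 mg/mL for 2 h, formazan dissolved in DMSO, absorbance at 550 nm. Viability is relative to untreated controls; IC50 from four assays of six replicates, mean ± S.E.M.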

[6] = tested on: B16-F10; experiment: Induction of apoptosis in mouse B16F10 cells assessed as total apoptotic cells at IC50 after 72 hrs by annexin V-FITC/propidium iodide staining-based FACS analysis (reference value: 13.7 +/- 2.7%); assay type: functional
[7] = tested on: B16-F10; experiment: Induction of apoptosis in mouse B16F10 cells assessed as necrotic cells at IC50 after 72 hrs by annexin V-FITC/propidium iodide staining-based FACS analysis (reference value: 4.0 +/- 0.6%); assay type: functional
[8] = tested on: B16-F10; experiment: Induction of ROS generation in mouse B16F10 cells at IC50 to 2 X IC50 after 72 hrs by rhodamine123/propidium iodide staining-based FACS analysis; assay type: functional, cell-based
Method in brief: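 B16F10 cells, 11·10^4 per well, treated 72 h at IC50 or 2×IC50, then given fresh medium with dihydrorhodamine 123 at a final 5 µg/mL for 30 min. Cells washed, resuspended in PBS and read by flow cytometry for Rh123 and PI fluorescence (excitation 500 nm, emission 536 nm). Rh123+ cells scored ROS-positive regardless of PI. Three experiments in duplicate, mean ± S.E.M.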

[9] = tested on: B16-F10; experiment: Induction of apoptosis in mouse B16F10 cells assessed as total apoptotic cells at 2 X IC50 after 72 hrs by annexin V-FITC/propidium iodide staining-based FACS analysis (reference value: 13.7 +/- 2.7%); assay type: functional
[10] = tested on: B16-F10; experiment: Induction of apoptosis in mouse B16F10 cells assessed as normal cells at IC50 after 72 hrs by annexin V-FITC/propidium iodide staining-based FACS analysis (reference value: 77.9 +/- 1.5%); assay type: functional
[11] = tested on: B16-F10; experiment: Induction of apoptosis in mouse B16F10 cells assessed as early apoptotic cells at IC50 after 72 hrs by annexin V-FITC/propidium iodide staining-based FACS analysis (reference value: 3.9 +/- 0.4%); assay type: functional
[12] = tested on: B16-F10; experiment: Induction of apoptosis in mouse B16F10 cells assessed as normal cells at 2 X IC50 after 72 hrs by annexin V-FITC/propidium iodide staining-based FACS analysis (reference value: 77.9 +/- 1.5%); assay type: functional
[13] = biological target: Protease (Human immunodeficiency virus 1, UniProt Q9YQ12); experiment: Inhibition of HIV1 recombinant protease expressed in Escherichia coli using Abz-Ala-Arg-Val-Nle-Tyr(NO2)-Glu-Ala-Nle-NH2 as substrate by FRET assay
Protease, sequence (Q9YQ12 whole entry): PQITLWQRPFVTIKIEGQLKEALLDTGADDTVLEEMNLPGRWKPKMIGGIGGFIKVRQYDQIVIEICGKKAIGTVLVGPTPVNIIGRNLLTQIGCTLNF

Row | IC50 [13] [µM] | SMILES | Activity [1] [%] | Activity [2] [%] | Activity [3] [%] | Activity [4] [%] | IC50 [5] [µM] | Activity [6] [%] | Activity [7] [%] | Activity [8] | Activity [9] [%] | Activity [10] [%] | Activity [11] [%] | Activity [12] [%]
1 |  | CC(=O)O[C@@H]1C[C@]2(C)[C@H]3CC=C4[C@@H]5CC(C)(C)CC[C@]5(C(=O)OCc5ccccc5)CC[C@@]4(C)[C@]3(C)CC[C@H]2C(C)(C)[C@H]1O | 27.1 | 0.6 | 20 | 71.3 | 39.6 | 86 | 1.2 | Active | 98.4 | 12.9 | 66 | 1.1
2 |  | CC1(C)CC[C@]2(C(=O)OCc3ccccc3)CC[C@]3(C)C(=CC[C@@H]4[C@@]5(C)CC[C@H](OC(=O)CCC(=O)O)C(C)(C)[C@@H]5CC[C@]43C)[C@@H]2C1 | 17.6 | 0.7 | 55.5 | 74 | 23.2 | 72.1 | 11.1 | inactive | 91.6 | 16.9 | 16.6 | 7.7
3 |  | CC1(C)CC[C@]2(C(=O)OCc3ccccc3)CC[C@]3(C)C(=CC[C@@H]4[C@@]5(C)C[C@@H](OC(=O)CCCC(=O)O)[C@H](O)C(C)(C)[C@@H]5CC[C@]43C)[C@@H]2C1 | 19.8 | 0.9 | 14.6 | 59.1 | 63.2 | 25.2 | 1.6 | Active | 78.9 | 73.3 | 10.6 | 20.2
4 |  | CCCC(=O)O[C@@H]1C[C@]2(C)[C@H]3CC=C4[C@@H]5CC(C)(C)CC[C@]5(C(=O)O)CC[C@@]4(C)[C@]3(C)CC[C@H]2C(C)(C)[C@H]1O | 30 | 6.8 | 22.1 | 53 | 107 | 77.7 | 1.2 | Active | 83 | 21 | 55.6 | 10.2
5 | 0.4 | CC1(C)CC[C@]2(C(=O)OCc3ccccc3)CC[C@]3(C)C(=CC[C@@H]4[C@@]5(C)CC[C@H](OC(=O)c6ccccc6C(=O)O)C(C)(C)[C@@H]5CC[C@]43C)[C@@H]2C1 | 28.5 | 1 | 30.3 | 66.9 | 26.8 | 94.6 | 1.5 | inactive | 95.4 | 3.9 | 64.3 | 3.7
6 |  | CC1(C)CC[C@]2(C(=O)OCc3ccccc3)CC[C@]3(C)C(=CC[C@@H]4[C@@]5(C)CC[C@H](OC(=O)CCCC(=O)O)C(C)(C)[C@@H]5CC[C@]43C)[C@@H]2C1 | 24.6 | 1.6 | 37.9 | 65.8 | 29.9 | 58.4 | 15.9 | inactive | 90.4 | 25.8 | 20.6 | 8.1
